In ChEMBL document CHEMBL1129264, “Mercaptoacyl dipeptides as orally active dual inhibitors of angiotensin-converting enzyme and neutral endopeptidase” (1996) one finds inhibition and Control data, which are given here for three molecules.

Assay [1] has as its target T1, Angiotensin-converting enzyme (Rattus norvegicus) (UniProt P47820).
T1 sequence (whole entry): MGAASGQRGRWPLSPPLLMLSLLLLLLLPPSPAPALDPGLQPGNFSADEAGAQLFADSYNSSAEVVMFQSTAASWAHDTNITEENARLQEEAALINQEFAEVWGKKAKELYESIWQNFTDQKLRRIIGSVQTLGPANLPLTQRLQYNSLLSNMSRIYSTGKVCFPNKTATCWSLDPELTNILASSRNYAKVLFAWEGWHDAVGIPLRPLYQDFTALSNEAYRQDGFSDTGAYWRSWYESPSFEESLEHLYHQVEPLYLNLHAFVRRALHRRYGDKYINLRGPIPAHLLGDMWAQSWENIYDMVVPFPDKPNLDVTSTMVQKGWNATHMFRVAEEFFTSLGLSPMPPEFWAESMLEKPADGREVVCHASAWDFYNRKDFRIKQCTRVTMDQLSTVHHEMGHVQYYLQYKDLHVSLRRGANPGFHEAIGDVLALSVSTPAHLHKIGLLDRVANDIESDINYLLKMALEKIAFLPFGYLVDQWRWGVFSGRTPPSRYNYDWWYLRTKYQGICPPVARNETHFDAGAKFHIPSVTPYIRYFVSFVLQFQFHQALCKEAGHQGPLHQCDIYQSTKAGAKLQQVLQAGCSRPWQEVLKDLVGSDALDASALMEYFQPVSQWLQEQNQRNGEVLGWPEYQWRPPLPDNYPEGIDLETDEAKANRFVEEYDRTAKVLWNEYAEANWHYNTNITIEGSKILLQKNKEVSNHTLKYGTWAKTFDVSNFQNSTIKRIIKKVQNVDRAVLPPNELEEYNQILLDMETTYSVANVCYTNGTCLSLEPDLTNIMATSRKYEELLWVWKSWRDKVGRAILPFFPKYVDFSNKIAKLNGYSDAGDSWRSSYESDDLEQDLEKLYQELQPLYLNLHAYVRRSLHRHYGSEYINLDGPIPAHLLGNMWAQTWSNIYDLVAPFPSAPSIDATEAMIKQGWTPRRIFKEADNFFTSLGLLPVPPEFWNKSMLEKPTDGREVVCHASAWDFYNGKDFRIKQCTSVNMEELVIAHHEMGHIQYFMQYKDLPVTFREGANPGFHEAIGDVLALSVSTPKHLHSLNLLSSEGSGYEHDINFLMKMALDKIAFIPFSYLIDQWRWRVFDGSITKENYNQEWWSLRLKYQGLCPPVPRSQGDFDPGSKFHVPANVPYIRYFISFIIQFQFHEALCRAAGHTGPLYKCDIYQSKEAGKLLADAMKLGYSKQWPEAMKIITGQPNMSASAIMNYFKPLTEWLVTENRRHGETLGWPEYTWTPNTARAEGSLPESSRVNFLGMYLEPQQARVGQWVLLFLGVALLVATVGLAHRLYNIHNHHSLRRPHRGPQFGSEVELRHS
The experiment in a line: Compound was tested for plasma inhibition of Angiotensin I converting enzyme activity in the conscious rat. Expressed as Inhibition of AI pressor response at 6 hr at a dose of 12 mg/kg po. The class given is organism-based. Also on record: dose 12 mg/kg. Put shortly: (§1)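 Male conscious normotensive Sprague-Dawley rats (275-390 g), prepared under methohexital sodium (75 mg/kg ip) with femoral arterial and venous catheters. The next day, pressor responses to three angiotensin-I challenges (300 ng/kg iv) were recorded. Compound was then given orally and angiotensin-I challenges were repeated at set times. Percent inhibition is relative to the mean of the three baseline responses.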

Assay [2] deals with T1, Angiotensin-converting enzyme (Rattus norvegicus). The assay is described as follows: Compound was tested for plasma inhibition of Angiotensin I converting enzyme activity in the conscious rat. Expressed as Inhibition of AI pressor response at 2 hr at a dose of 12 mg/kg po. In kind it is organism-based. More on the design: dose 12 mg/kg. Put shortly: (§2)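 Male conscious normotensive Sprague-Dawley rats (275-390 g), given femoral arterial and venous catheters under methohexital sodium (75 mg/kg ip) anesthesia. Next day, pressor responses to three angiotensin-I challenges (300 ng/kg iv) recorded by direct arterial pressure. Compound then dosed orally, and AI challenge repeated at set times. Each post-dose response compared with the mean of the three baseline responses, giving % inhibition.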

For assay [3] the target is unchanged. The experiment in a line: Compound was tested for plasma inhibition of Angiotensin I converting enzyme activity in the conscious rat. Expressed as Inhibition of AI pressor response at 4 hr at a dose of 12 mg/kg po. In kind it is organism-based. Also on record: dose 12 mg/kg. The method in brief:
as §2

The target is the same in assay [4]. The experiment in a line: Compound was tested for plasma inhibition of Angiotensin I converting enzyme activity in the conscious rat. Expressed as Inhibition of AI pressor response at 1 hr at a dose of 12 mg/kg po. In kind it is organism-based. More on the design: dose 12 mg/kg. Put shortly: as §2
Assay [5] has as its system Rattus norvegicus. The assay is described as follows: Plasma ANF Concentration in the Conscious Rat at a dose of […]. In kind it is functional. The conditions noted are these: in the assay text read “12.7(po)mg/kg” for “12.4(po)mg/kg”. The method in brief:
(§3)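 Male Sprague-Dawley rats (275-390 g) received femoral artery and vein catheters under ketamine (150 mg/kg)/acepromazine and recovered for 24 h, tethered, before study conscious. ratANF(99-126) was infused at 450 ng/kg/min iv for 5 h. Baseline blood was drawn at 60 min into the infusion, then compound was given po.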

Assay [6] concerns Rattus norvegicus. The assay is described as follows: Plasma ANF Concentration in the Conscious Rat at a dose of 12.7(po)mg/kg at 1 h. The class given is functional. The method in brief:
as §3

The target in assay [7] is T1, Angiotensin-converting enzyme (Rattus norvegicus). The assay is described as follows: Compound was tested for plasma inhibition of Angiotensin I converting enzyme activity in the conscious rat. Expressed as Inhibition of AI pressor response at 1 hr at a dose of 12.7 mg/kg po. More on the design: dose 12.7 mg/kg. In kind it is organism-based. Put shortly: as §2
Assay [8] has the same target. The experiment in a line: Compound was tested for plasma inhibition of Angiotensin I converting enzyme activity in the conscious rat. Expressed as Inhibition of AI pressor response at 2 hr at a dose of 12.7 mg/kg po. The class given is organism-based. More on the design: dose 12.7 mg/kg. The method in brief:
as §2

Assay [9] deals with Rattus norvegicus. The assay is described as follows: Plasma ANF Concentration in the Conscious Rat at a dose of 12.7(po)mg/kg at 0.5 h. In kind it is functional. The method in brief:
as §3

The target of assay [10] is T1, Angiotensin-converting enzyme (Rattus norvegicus). The assay is described as follows: Compound was tested for plasma inhibition of Angiotensin I converting enzyme activity in the conscious rat. Expressed as Inhibition of AI pressor response at 4 hr at a dose of 12.7 mg/kg po. In kind it is organism-based. Also on record: dose 12.7 mg/kg. Put shortly:
as §2

For assay [11], the system named is Rattus norvegicus. The assay is described as follows: Plasma ANF Concentration in the Conscious Rat at a dose of 12.7(po)mg/kg at 4 h. In kind it is functional. The method in brief:
as §3

Assay [12] has as its target T1, Angiotensin-converting enzyme (Rattus norvegicus). The experiment in a line: Compound was tested for plasma inhibition of Angiotensin I converting enzyme activity in the conscious rat. Expressed as Inhibition of AI pressor response at 6 hr at a dose of 12.7 mg/kg po. The class given is organism-based. More on the design: dose 12.7 mg/kg. The method in brief:
as §1

Assay [13] has the same target. The assay is described as follows: Compound was tested for plasma inhibition of Angiotensin I converting enzyme activity in the conscious rat. Expressed as Inhibition of AI pressor response at 2 hr at a dose of 13 mg/kg po. In kind it is organism-based. Also on record: dose 13 mg/kg. The method in brief:
(§4)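 Male conscious normotensive Sprague-Dawley rats (275-390 g), fitted under methohexital (75 mg/kg ip) with femoral arterial and venous catheters for direct blood pressure. Next day, pressor responses to three angiotensin-I challenges (300 ng/kg iv) were recorded. Compound was then given po and AI challenge repeated at scheduled times. Each post-dose response was compared with the mean of the three initial responses.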

Assay [14] has the same target. The assay is described as follows: Compound was tested for plasma inhibition of Angiotensin I converting enzyme activity in the conscious rat. Expressed as Inhibition of AI pressor response at 4 hr at a dose of 13 mg/kg po. In kind it is organism-based. Also on record: dose 13 mg/kg. Put shortly: as §4
Assay [15] shares this target. The assay is described as follows: Compound was tested for plasma inhibition of Angiotensin I converting enzyme activity in the conscious rat. Expressed as Inhibition of AI pressor response at 1 hr at a dose of 13 mg/kg po. More on the design: dose 13 mg/kg. The class given is organism-based. Put shortly: as §4
For assay [16] the target is unchanged. The experiment in a line: Compound was tested for plasma inhibition of Angiotensin I converting enzyme activity in the conscious rat. Expressed as Inhibition of AI pressor response at 6 hr at a dose of 13 mg/kg po. The class given is organism-based. Also on record: dose 13 mg/kg. The method in brief:
as §4

The term inhibition denotes how much of the control response was suppressed. `C=CCOC(=O)[C@H](Cc1ccc(O)cc1)NC(=O)C1(NC(=O)[C@H](SC(C)=O)C(C)C)CCCC1`: the inhibition was 59% in assay [1], 75% in assay [2], 67% in assay [3] and 68% in assay [4].
With `CC(=O)S[C@@H](C(=O)NC1(C(=O)N[C@@H](Cc2ccc(O)cc2)C(=O)OCCC(C)C)CCCC1)C(C)C`, the Control in the assay with Rattus norvegicus [5] is 236%; in the assay with Rattus norvegicus [6] it was 235%; with Rattus norvegicus [9], 178%; with Rattus norvegicus [11] it was 251%. Besides, the inhibition was determined as 83% in [7], 77% in assay [8], 77% in [10] and 60% in assay [12].
For `CCOC(=O)[C@H](Cc1ccc(O)cc1)NC(=O)C1(NC(=O)[C@H](SC(=O)C2CCCC2)C(C)C)CCCC1`, the inhibition amounted to 33% in assay [13], 55% in assay [14], 34% in assay [15] and 38% in assay [16].
